Data reported in ChEMBL document CHEMBL4049440, “First Dual Inhibitors of Steroid Sulfatase (STS) and 17β-Hydroxysteroid Dehydrogenase Type 1 (17β-HSD1): Designed Multiple Ligands as Novel Potential Therapeutics for Estrogen-Dependent Diseases” (J Med Chem, 2017).
Active and inactive are the calls of the source. No cut-off for these calls is given here.

Assays:
[1] = Stability of the compound in Tris-HCl buffer at pH 7.2 after 30 mins; format: physicochemical; settings: pH 7.2, 0.5 h
In short: (§1)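 Compound incubated in 20 mM Tris-HCl buffer, pH 7.2, at 37 °C for 30 min. Remaining parent compound was measured, with sulfamate cleavage to the phenolic OH product monitored.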

Steryl-sulfatase [2] = biological target: T1, Steryl-sulfatase (Homo sapiens, UniProt P08842); assay: Inhibition of human placental microsomal STS assessed as formation of E1 preincubated for 30 mins followed by addition of E1S as substrate measured after 20 mins by ELISA
T1 sequence (P08842 whole entry): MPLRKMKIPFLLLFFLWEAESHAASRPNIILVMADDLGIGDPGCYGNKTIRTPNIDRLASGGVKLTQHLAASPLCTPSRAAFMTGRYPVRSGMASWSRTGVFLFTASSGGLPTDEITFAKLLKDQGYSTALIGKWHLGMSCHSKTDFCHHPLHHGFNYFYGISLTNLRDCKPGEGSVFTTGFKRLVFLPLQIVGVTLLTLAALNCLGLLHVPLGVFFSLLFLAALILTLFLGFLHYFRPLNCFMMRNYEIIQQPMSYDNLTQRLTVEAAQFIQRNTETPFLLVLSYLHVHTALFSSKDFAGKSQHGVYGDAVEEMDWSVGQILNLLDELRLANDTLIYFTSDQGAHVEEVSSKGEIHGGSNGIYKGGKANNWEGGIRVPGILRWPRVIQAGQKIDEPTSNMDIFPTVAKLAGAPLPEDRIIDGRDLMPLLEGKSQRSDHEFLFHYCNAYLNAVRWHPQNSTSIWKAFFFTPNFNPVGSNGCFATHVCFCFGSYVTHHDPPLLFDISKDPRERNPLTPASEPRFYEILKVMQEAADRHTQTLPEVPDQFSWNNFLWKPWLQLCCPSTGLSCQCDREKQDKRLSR
In short: (§2)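 Human placental STS incubated with estrone sulfate (E1S) as substrate in the presence of inhibitor; estrone (E1) formed was quantified by ELISA.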

[3] = biological target: T2, 17-beta-hydroxysteroid dehydrogenase type 1 (Homo sapiens, UniProt P14061); assay: Inhibition of human placental cytosolic 17beta-HSD1 using [3H]-E1/E1 substrate and NADH after 10 mins by HPLC based radio-detection method
T2 sequence (P14061 whole entry): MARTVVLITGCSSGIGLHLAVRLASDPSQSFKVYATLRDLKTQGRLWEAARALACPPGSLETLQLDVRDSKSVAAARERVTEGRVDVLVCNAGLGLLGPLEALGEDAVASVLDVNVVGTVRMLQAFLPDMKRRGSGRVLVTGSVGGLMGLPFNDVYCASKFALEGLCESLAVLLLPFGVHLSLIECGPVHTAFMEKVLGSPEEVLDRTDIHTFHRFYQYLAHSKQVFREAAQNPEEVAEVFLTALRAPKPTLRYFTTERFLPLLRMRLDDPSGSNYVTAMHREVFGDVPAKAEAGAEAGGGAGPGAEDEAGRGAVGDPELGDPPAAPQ
In short: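 Cell-free assay with the cytosolic fraction of human placenta as the 17β-HSD1 source and radiolabeled E1 as substrate, with test compound present.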

[4] = Selectivity factor, ratio of IC50 for human placental microsomal 17beta-HSD2 cells to IC50 for human placental cytosolic 17beta-HSD1
T47D [5] = assay: Antiproliferative activity against E1S/E1-stimulated human T47D cells assessed as reduction in cell viability measured after 7 days after MTT assay; format: functional, cell-based
[6] = biological target: T2, 17-beta-hydroxysteroid dehydrogenase type 1; assay: Inhibition of 17beta-HSD1 in human T47D cells preincubated for 1 hr followed by addition of [3H]-E1/E1 as substrate measured after 30 mins by HPLC based radio-detection method; format: cell-based
Steryl-sulfatase [7] = biological target: T1, Steryl-sulfatase; assay: Inhibition of STS in human T47D cells preincubated for 1 hr followed by addition of [3H]-E1S/E1S as substrate measured after 24 hrs by HPLC based radio-detection method; format: cell-based
[8] = biological target: T3, 17-beta-hydroxysteroid dehydrogenase type 2 (Homo sapiens, UniProt P37059); assay: Inhibition of human placental microsomal 17beta-HSD2 using [3H]-E2/E2 substrate and NAD+ after 20 mins by HPLC based radio-detection method
T3 sequence (P37059 whole entry): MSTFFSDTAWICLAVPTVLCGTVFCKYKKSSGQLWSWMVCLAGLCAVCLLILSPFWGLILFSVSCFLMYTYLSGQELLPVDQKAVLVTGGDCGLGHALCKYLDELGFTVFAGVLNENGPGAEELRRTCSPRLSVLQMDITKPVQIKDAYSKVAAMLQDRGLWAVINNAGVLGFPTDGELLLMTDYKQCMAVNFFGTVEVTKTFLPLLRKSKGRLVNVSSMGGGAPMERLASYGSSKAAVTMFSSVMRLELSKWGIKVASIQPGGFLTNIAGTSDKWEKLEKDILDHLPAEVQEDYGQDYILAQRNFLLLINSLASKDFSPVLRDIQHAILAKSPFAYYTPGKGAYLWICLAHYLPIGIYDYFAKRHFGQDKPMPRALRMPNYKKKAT

Steryl-sulfatase [9] = biological target: T1, Steryl-sulfatase; assay: Irreversible inhibition of STS in human T47D cells preincubated for 2 hrs followed by compound washout and addition of [3H]-E1S/E1S as substrate measured after 24 hrs by HPLC based radio-detection method; format: cell-based
[10] = biological target: T4, Steryl-sulfatase (Homo sapiens) (UniProt P08842); assay: Inhibition of human placental microsomal STS assessed as formation of E1 at 1 uM preincubated for 30 mins followed by addition of E1S as substrate measured after 20 mins by ELISA; in short: as §2
T4 sequence (whole entry): T1 sequence (P08842 whole entry)

HEK293 = assay: Cytotoxicity against HEK293 cells assessed as reduction in cell viability at 0.1 to 1 uM after 48 hrs by MTT assay; format: cell-based; settings: human, hek293, 48 h
[11] = biological target: T5, 17-beta-hydroxysteroid dehydrogenase type 1 (Homo sapiens) (UniProt P14061); assay: Irreversible inhibition of 17beta-HSD1 in human T47D cells at 50 nM preincubated for 2 hrs followed by compound washout and addition of […] as substrate measured after 24 hrs by HPLC based radio-detection method; format: cell-based
T5 sequence (whole entry): T2 sequence (P14061 whole entry)

[12] = biological target: T5, 17-beta-hydroxysteroid dehydrogenase type 1 (Homo sapiens); assay: Inhibition of 17beta-HSD1 in human T47D cells assessed as [3H]-E1 level at 400 nM after 48 hrs by HPLC based radio-detection method (reference value: 0.9%); format: cell-based; design: scale not given: the % may be the effect or the level left
[13] = biological target: T4, Steryl-sulfatase (Homo sapiens); assay: Inhibition of STS in human T47D cells assessed as [3H]-E1S level at 400 nM after 48 hrs by HPLC based radio-detection method (reference value: 3.9%); format: cell-based; design: scale not given: the % may be the effect or the level left
[14] = biological target: T5, 17-beta-hydroxysteroid dehydrogenase type 1 (Homo sapiens); assay: Inhibition of 17beta-HSD1 in human T47D cells assessed as [3H]-E2 level at 400 nM after 48 hrs by HPLC based radio-detection method (reference value: 95.2%); format: cell-based; design: scale not given: the % may be the effect or the level left
T47D [15] = assay: Cytotoxicity against human T47D cells assessed as reduction in cell viability at 400 nM after 7 days by MTT assay; format: cell-based; settings: 168 h, 0.4 µM
T47D [16] = assay: Antiproliferative activity against E2-stimulated human T47D cells assessed as reduction in cell viability at 400 nM measured after 7 days after MTT assay; format: functional, cell-based
[17] = Drug degradation in Tris-HCl buffer assessed as formation of metabolite containing phenolic OH-group by measuring remaining parent compound levels at pH 7.2 after 30 mins; in short: as §1
[18] = biological target: T5, 17-beta-hydroxysteroid dehydrogenase type 1 (Homo sapiens); assay: Inhibition of 17beta-HSD1 in human T47D cells assessed as [3H]-E2 level at 200 nM after 48 hrs by HPLC based radio-detection method (reference value: 95.2%); format: cell-based; design: scale not given: the % may be the effect or the level left
T47D [19] = assay: Antiproliferative activity against E1S/E1-stimulated human T47D cells assessed as cell viability at 50 to 200 nM measured after 7 days after MTT assay relative to control; format: functional
[20] = biological target: T5, 17-beta-hydroxysteroid dehydrogenase type 1 (Homo sapiens); assay: Inhibition of 17beta-HSD1 in human T47D cells assessed as [3H]-E1 level at 200 nM after 48 hrs by HPLC based radio-detection method (reference value: 0.9%); format: cell-based; design: scale not given: the % may be the effect or the level left
[21] = biological target: T5, 17-beta-hydroxysteroid dehydrogenase type 1 (Homo sapiens); assay: Inhibition of 17beta-HSD1 in human T47D cells at 1 uM preincubated for 1 hr followed by addition of [3H]-E1/E1 as substrate measured after 30 mins by HPLC based radio-detection method; format: cell-based
[22] = biological target: T4, Steryl-sulfatase (Homo sapiens); assay: Inhibition of STS in human T47D cells assessed as [3H]-E1S level at 200 nM after 48 hrs by HPLC based radio-detection method; format: cell-based; design: scale not given: the % may be the effect or the level left
[23] = biological target: T5, 17-beta-hydroxysteroid dehydrogenase type 1 (Homo sapiens); assay: Inhibition of human placental cytosolic 17beta-HSD1 at 1 uM using [3H]-E1/E1 substrate and NADH after 10 mins by HPLC based radio-detection method
In short: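 Enzyme from the cytosolic fraction of human placenta, incubated with radiolabelled estrone as substrate. Values are the mean of at least two independent experiments, each run in duplicate, with standard deviation under 15%.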

[24] = biological target: T6, 17beta-HSD2 (17-beta-hydroxysteroid dehydrogenase type 2) (Homo sapiens, UniProt P37059); assay: Inhibition of human placental microsomal 17beta-HSD2 at 1 uM using [3H]-E2/E2 substrate and NAD+ after 20 mins by HPLC based radio-detection method; settings: human placental microsomal 17beta-HSD2, probe [3H]-E2/E2
T6 sequence (P37059 whole entry): T3 sequence (P37059 whole entry)

[25] = biological target: T4, Steryl-sulfatase (Homo sapiens); assay: Irreversible inhibition of STS in human T47D cells at 1 uM preincubated for 2 hrs followed by compound washout and addition of [3H]-E1S/E1S as substrate measured after 24 hrs by HPLC based radio-detection method; format: cell-based
[26] = biological target: T4, Steryl-sulfatase (Homo sapiens); assay: Inhibition of STS in human T47D cells at 1 uM preincubated for 1 hr followed by addition of [3H]-E1S/E1S as substrate measured after 24 hrs by HPLC based radio-detection method; format: cell-based

Row | SMILES | Stability [1] | IC50 (Steryl-sulfatase [2]) [nM] | IC50 [3] [nM] | Ratio IC50 [4] | IC50 [6] [nM] | IC50 [8] [nM] | further results
1 | NS(=O)(=O)Oc1ccc(-c2ccc(C(=O)c3c(F)ccc(O)c3F)s2)c(Cl)c1 | Stable | 19.4 | 10.2 | 1.9 | 60.9 | 19.1 | Activity (T47D [5]): Dose-dependent effect; IC50 (Steryl-sulfatase [7]): 3.4 nM; IC50 (Steryl-sulfatase [9]): 3.9 nM
2 | NS(=O)(=O)Oc1ccc(-c2ccc(C(=O)c3c(F)ccc(O)c3F)s2)cc1F | Stable | 81.8 | 2.5 | 5.5 | 20 | 13.7 | Activity (T47D [5]): Dose-dependent effect; IC50 (Steryl-sulfatase [7]): 5.1 nM; IC50 (Steryl-sulfatase [9]): 5.7 nM
3 | NS(=O)(=O)Oc1cccc(-c2ccc(C(=O)c3c(F)ccc(O)c3F)s2)c1 | Stable | – | 2.2 | 14.2 | – | 31.3 | inhibition [10]: < 10%
4 | NS(=O)(=O)Oc1ccc(-c2ccc(C(=O)c3c(F)ccc(O)c3F)s2)cc1Cl | Stable | 143 | 1.1 | 33 | 22.2 | 36.1 | Activity (HEK293): Non-Toxic; inhibition [11]: inactive; Activity (T47D [5]): Dose-dependent effect; Activity [12]: 48.9%; Activity [13]: 50%; IC50 (Steryl-sulfatase [7]): 15.6 nM; IC50 (Steryl-sulfatase [9]): 16.4 nM; Activity [14]: 1.1%; Activity (T47D [15]): Non-Toxic; Activity (T47D [16]): inactive
5 | NS(=O)(=O)Oc1ccc(-c2ccc(C(=O)c3c(F)ccc(O)c3F)s2)c(F)c1Cl | – | 244 | 1.4 | 13.2 | – | 18.4 | Stability [17]: 22%
6 | NS(=O)(=O)Oc1cccc(-c2ccc(C(=O)c3c(F)ccc(O)c3F)s2)c1F | Stable | 123 | 7.1 | 2.5 | – | 17.4 | –
7 | Cc1cc(-c2ccc(C(=O)c3c(F)ccc(O)c3F)s2)ccc1OS(N)(=O)=O | Stable | 221 | 32.4 | 1 | – | 31.2 | –
8 | NS(=O)(=O)Oc1ccccc1-c1ccc(C(=O)c2c(F)ccc(O)c2F)s1 | Stable | – | 22.5 | 0.2 | – | 4.1 | inhibition [10]: < 10%
9 | NS(=O)(=O)Oc1ccc(-c2ccc(C(=O)c3c(F)ccc(O)c3F)s2)c(F)c1F | – | 105 | 2.7 | 8.6 | – | 23.2 | Stability [17]: 28%
10 | NS(=O)(=O)Oc1ccc(-c2ccc(C(=O)c3c(F)ccc(O)c3F)s2)c(F)c1 | Stable | 19.5 | 12.2 | 1.8 | 42.1 | 22.2 | Activity (T47D [5]): Dose-dependent effect; IC50 (Steryl-sulfatase [7]): 2.1 nM; IC50 (Steryl-sulfatase [9]): 3.1 nM
11 | Cc1cc(OS(N)(=O)=O)ccc1-c1ccc(C(=O)c2c(F)ccc(O)c2F)s1 | Stable | 35 | 43.5 | 0.9 | – | 40 | –
12 | NS(=O)(=O)Oc1ccc2c3c(c(=O)oc2c1)CCCCC3 [IROSUSTAT] | – | – | – | – | – | – | Activity [18]: 49.2%; Activity (T47D [19]): 200%; Activity [20]: 0.8%; inhibition [21]: < 5%; Activity [22]: 50%; inhibition [23]: < 10%; inhibition at 20 min, 1 µM [24]: < 10%
13 | O=C(c1ccc(-c2ccc(O)cc2)s1)c1c(F)ccc(O)c1F | – | – | 3.1 | 23.1 | 7.9 | – | Activity [18]: 7.9%; Activity (T47D [19]): 150%; Activity [20]: 88.4%; inhibition [25]: < 5%; inhibition [10]: < 10%; inhibition [26]: < 5%; Activity [22]: 3.5%
14 | NS(=O)(=O)Oc1ccc(-c2ccc(C(=O)c3c(F)ccc(O)c3F)s2)cc1 | Stable | – | 3.4 | 8.2 | – | 28 | inhibition [10]: < 10%
